We go through ten compounds from ChEMBL document CHEMBL3813669, “Synthesis and in vitro evaluation of hydrazinyl phthalazines against malaria parasite, Plasmodium falciparum” (Bioorg Med Chem Lett, 2016).

One assay relates to MDCK. Put plainly: Cytotoxicity against MDCK cells assessed as cell viability measured after overnight incubation by MTT assay. In kind it is cell-based. As to conditions: Canis lupus familiaris. In outline:
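MDCK cells were tested by MTT viability assay at compound concentrations up to 200 μM, alongside controls.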
(In general: Formazan colour is commonly taken as a measure of viable cells.)

The subject of assay [1] is Plasmodium falciparum. Put plainly: Antiplasmodial activity against Plasmodium falciparum 3D7 trophozoite stage infected in human RBCs assessed as reduction in parasitemia after 48 hrs by Hoechst-3342 staining based flow cytometric analysis. In kind it is functional, organism-based. The settings on record: 3D7, 48 h. In outline:
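Trophozoite-stage 3D7 parasites (~24–26 hpi) were exposed to 1.6 μM to 100 μM compound for 48 h, with DMSO-treated parasites as negative control and chloroquine as positive control. Parasitemia was read by flow cytometry, and IC50 was estimated from the concentration series.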
On the technique in general: In flow cytometry, cells or beads pass a laser one at a time.

Assay [2] in a line: Selectivity index, ratio of IC50 for MDCK cells to IC50 for Plasmodium falciparum 3D7. In outline:
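Ratio computed as […]. The 3D7 IC50 came from trophozoite-stage parasites (~24-26 hpi) incubated 48 h with 1.6-100 μM compound, with DMSO and chloroquine controls. The MDCK IC50 came from the MTT assay tested up to 200 μM.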

The test system of assay [3] is Plasmodium falciparum. In words: Antiplasmodial activity against Plasmodium falciparum 3D7 infected in human RBCs assessed as inhibition of ring to trophozoite stage transition at 0.25 to 4 times IC50 measured after 12 hrs by flow cytometric analysis. In kind it is functional, organism-based. In outline: (§1)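 Synchronised 3D7 cultures received compound at ring (2-4 h), trophozoite (24-26 h) or schizont (36-38 h) stage. Dosing was 4×, 2×, 1× and 0.25× the IC50 estimated from the 3D7 dose-response. Samples were harvested about 12 h later, and stage progression and morphology were monitored by flow cytometry and microscopy.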

Assay [4] concerns Plasmodium falciparum. In words: Antiplasmodial activity against Plasmodium falciparum 3D7 infected in human RBCs assessed as inhibition of merozoite maturation at schizont stage at IC50 by Giemsa-staining based microscopic analysis. Format: functional, organism-based.
Assay [5] has as its system Plasmodium falciparum. Put plainly: Antiplasmodial activity against Plasmodium falciparum 3D7 infected in human RBCs assessed as inhibition of trophozoite to schizont stage transition at 0.25 to 4 times IC50 measured after 12 hrs by flow cytometric analysis. In kind it is functional, organism-based. In outline: as §1
For assay [6], the system named is Plasmodium falciparum. In words: Antiplasmodial activity against Plasmodium falciparum 3D7 infected in human RBCs assessed as inhibition of schizont to ring stage transition at 2 and 4 times IC50 measured after 12 hrs by flow cytometric analysis. Format: functional, organism-based. In outline:
as §1

Assay [7] relates to Plasmodium falciparum. In words: Antiplasmodial activity against chloroquine-resistant Plasmodium falciparum K1 infected in human RBCs assessed as reduction in parasitemia after 48 hrs by Hoechst-3342 staining based flow cytometric analysis. In kind it is functional, organism-based. The settings on record: K1, 48 h. In a few lines:
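The K1 strain was screened across a 0–100 μM compound range alongside 3D7, and IC50 values were derived from parasitemia. Giemsa-stained smears from representative experiments were also examined by microscopy for parasite phenotype.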

In assay [8] the test system is Plasmodium falciparum. Put plainly: Antiplasmodial activity against Plasmodium falciparum 3D7 trophozoite stage infected in human RBCs assessed as reduction in parasitemia at 1 to 100 uM after 48 hrs by Hoechst-3342 staining based flow cytometric analysis. Format: functional, organism-based. In outline:
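3D7 parasites at trophozoite stage (~30 hpi) were exposed to 1, 20 and 100 μM compound, with DMSO-treated negative control. Parasitemia was read by flow cytometry after 48 h.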

Assay [9] concerns Plasmodium falciparum. In words: Antiplasmodial activity against Plasmodium falciparum 3D7 infected in human RBCs assessed as inhibition of schizont to ring stage transition at 4 times IC50 measured after 12 hrs by flow cytometric analysis. In kind it is functional, organism-based. In outline: as §1
The subject of assay [10] is Plasmodium falciparum. In words: Antiplasmodial activity against Plasmodium falciparum 3D7 infected in human RBCs assessed as inhibition of trophozoite to schizont stage transition at 2 and 4 times IC50 measured after 12 hrs by flow cytometric analysis. Format: functional, organism-based. In a few lines:
as §1

Assay [11] concerns Plasmodium falciparum. Put plainly: Antiplasmodial activity against Plasmodium falciparum 3D7 infected in human RBCs assessed as inhibition of schizont to ring stage transition at 1 to 4 times IC50 measured after 12 hrs by flow cytometric analysis. In kind it is functional, organism-based. In a few lines: as §1
For assay [12], the system named is Plasmodium falciparum. Put plainly: Antiplasmodial activity against Plasmodium falciparum 3D7 infected in human RBCs assessed as inhibition of ring to trophozoite stage transition at 4 times IC50 measured after 12 hrs by flow cytometric analysis. In kind it is functional, organism-based. In outline: as §1

Molecules are shown by their SMILES. Calls of active or inactive are those of the source. The calls are words filed in the database; no cut-off is given here. Where only a bound is given, the exact number is not on record here.

As for `Oc1ccc(Cl)cc1/C=N\Nc1nncc2ccccc12`, the concentration for half-maximal inhibition (IC50) (as a rule, the concentration that inhibits the measured activity by half) was above 100 µM with MDCK, 1.65 µM in the assay on Plasmodium falciparum [1] and 1.69 µM with Plasmodium falciparum [7]. The “Ratio IC50” value in [2] was 60.75. In addition, the inhibition result with Plasmodium falciparum [3] and in the assay with Plasmodium falciparum [5] was “inactive” throughout. Further, the inhibition entry with Plasmodium falciparum [4] and in the assay with Plasmodium falciparum [6] was “Active” in each case.
For the compound `O=c1cc(/C=N/Nc2nncc3ccccc23)oc2ccccc12`, the inhibition entry in the assay on Plasmodium falciparum [8] was “Active”.
On to `C(=N\Nc1nncc2ccccc12)/c1c[nH]c2ccccc12`, for which the figures for the IC50 in the assay with MDCK, in the assay with Plasmodium falciparum [1] and with Plasmodium falciparum [7] were above 200 µM, 13.7 µM and 6.66 µM, respectively. The “Ratio IC50” value in assay [2] is given as 14.56. Further, the inhibition result in the assay on Plasmodium falciparum [3] and in the assay with Plasmodium falciparum [5] was “inactive” throughout. Also, the inhibition entry in the assay with Plasmodium falciparum [9] is “Active”.
For the compound `C(=N\Nc1nncc2ccccc12)/C1CC1`, the inhibition result with Plasmodium falciparum [8] was “Active”.
Consider `C(=N\Nc1nncc2ccccc12)/c1c(-c2ccccc2)[nH]c2ccccc12`, for which the IC50 with MDCK is above 200 µM; in the assay with Plasmodium falciparum [1], 3.49 µM; in the assay on Plasmodium falciparum [7], 2.43 µM. The “Ratio IC50” value in assay [2] is listed as 57.31. Further, in the assay on Plasmodium falciparum [3], the inhibition result is “inactive”. Besides, the inhibition result in the assay on Plasmodium falciparum [6] and with Plasmodium falciparum [10] was “Active” each time.
As to `Cc1cc(/C=N/Nc2nncc3ccccc23)c([N+](=O)[O-])cc1C`, the inhibition entry with Plasmodium falciparum [8] is “Active”.
As for `CS(=O)(=O)c1ccc(/C=N/Nc2nncc3ccccc23)cc1`, the inhibition result in the assay with Plasmodium falciparum [8] is “Active”.
Still for that read-out and setting: then `C(=N\Nc1nncc2ccccc12)/c1ccc2c(c1)CCO2`, with “Active”.
Take `Cn1ccnc1/C=N/Nc1nncc2ccccc12`: the IC50 in the assay on MDCK was above 200 µM; in the assay with Plasmodium falciparum [1] it was 3.5 µM; in the assay with Plasmodium falciparum [7] it was 2.23 µM. Further, the inhibition entry in the assay with Plasmodium falciparum [11] and in the assay with Plasmodium falciparum [4] was “Active” throughout. The “Ratio IC50” value in assay [2] was 57.22. Moreover, the inhibition result with Plasmodium falciparum [3] and in the assay with Plasmodium falciparum [5] was “inactive” each time.
`Cc1[nH]c2ccccc2c1/C=N/Nc1nncc2ccccc12`: the IC50 was above 200 µM in the assay with MDCK, 12.2 µM in the assay on Plasmodium falciparum [1] and 5.98 µM with Plasmodium falciparum [7]. The “Ratio IC50” value in [2] worked out at 16.42. The inhibition result in the assay on Plasmodium falciparum [12], with Plasmodium falciparum [6] and in the assay with Plasmodium falciparum [10] was “Active” each time.
